Results published in ChEMBL document CHEMBL1142921, “Synthesis of DL-standishinal and its related compounds for the studies on structure-activity relationship of inhibitory activity against aromatase” (Bioorg Med Chem, 2007).

Key:
Details in all cases: 0.5 h
Aromatase [1] = molecular target: T1, Aromatase (Homo sapiens, UniProt P11511); assay: Inhibition of human recombinant aromatase at 300 nM after 30 mins relative to control
T1 sequence (P11511 whole entry): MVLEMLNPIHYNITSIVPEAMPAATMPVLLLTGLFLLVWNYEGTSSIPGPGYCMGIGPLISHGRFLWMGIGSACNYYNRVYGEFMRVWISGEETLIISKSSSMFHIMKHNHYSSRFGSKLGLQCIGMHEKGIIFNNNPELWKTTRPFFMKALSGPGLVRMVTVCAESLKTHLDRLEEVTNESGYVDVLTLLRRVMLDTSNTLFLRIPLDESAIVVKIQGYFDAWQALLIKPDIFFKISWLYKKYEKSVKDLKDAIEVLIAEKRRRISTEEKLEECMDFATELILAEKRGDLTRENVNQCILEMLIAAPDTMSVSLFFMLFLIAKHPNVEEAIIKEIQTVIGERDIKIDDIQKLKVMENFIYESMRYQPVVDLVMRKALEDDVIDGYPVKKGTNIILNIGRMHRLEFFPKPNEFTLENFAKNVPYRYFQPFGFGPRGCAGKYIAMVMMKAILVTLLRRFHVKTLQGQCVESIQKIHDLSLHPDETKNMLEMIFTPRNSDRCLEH
In short: (§1)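 Human recombinant aromatase (CYP19) expressed in insect cells via baculovirus; fluorogenic substrate methoxy-4-trifluoromethylcoumarin, 3 µM in the reaction. Compounds in acetone, serially diluted 1:3 in NADPH-cofactor buffer. Reaction started with prewarmed enzyme–substrate mix, 30 min at 37 °C. Fluorescence read at 409 nm excitation / 530 nm emission. Blank lacks enzyme. Inhibition as % of no-inhibitor control; mean ± SD, n = 4; Student t test.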

Aromatase [2] = molecular target: T1, Aromatase; assay: Inhibition of human recombinant aromatase at 10 uM after 30 mins relative to control; in short: as §1
Aromatase [3] = molecular target: T1, Aromatase; assay: Inhibition of human recombinant aromatase at 1 uM after 30 mins relative to control; in short: as §1
Aromatase [4] = molecular target: T1, Aromatase; assay: Inhibition of human recombinant aromatase at 3 uM after 30 mins relative to control; in short: as §1

## COc1cc2c(cc1C(C)C)CC[C@@H]1C(C)(C)CCC[C@]21C
Aromatase [1]
  inhibition at 0.3 µM: 15.2%
Aromatase [2]
  inhibition at 10 µM: 19.7%
Aromatase [3]
  inhibition at 1 µM: 15.9%
Aromatase [4]
  inhibition at 3 µM: 18.4%

## N#Cc1ccc(C(c2ccc(C#N)cc2)n2cncn2)cc1 [LETROZOLE]
Aromatase [1]
  inhibition at 0.3 µM: 89.3%
Aromatase [2]
  inhibition at 10 µM: 92.5%
Aromatase [3]
  inhibition at 1 µM: 91.1%
Aromatase [4]
  inhibition at 3 µM: 83.8%

## CC(C)c1cc(C=O)c([C@@]2(C)CCCC(C)(C)[C@@H]2C=O)cc1O
Aromatase [1]
  inhibition at 0.3 µM: 5.9%
Aromatase [2]
  inhibition at 10 µM: 9.2%
Aromatase [3]
  inhibition at 1 µM: < 0%
Aromatase [4]
  inhibition at 3 µM: 3.3%

## COc1cc2c(cc1C(C)C)C=C[C@@H]1C(C)(C)CCC[C@]21C
Aromatase [1]
  inhibition at 0.3 µM: 16.2%
Aromatase [2]
  inhibition at 10 µM: 19.8%
Aromatase [3]
  inhibition at 1 µM: 19.7%
Aromatase [4]
  inhibition at 3 µM: 18.6%

## CC(C)c1cc(C=O)c([C@@]2(C)CCCC(C)(C)[C@H]2C=O)cc1O
Aromatase [1]
  inhibition at 0.3 µM: 22.2%
Aromatase [2]
  inhibition at 10 µM: 25.1%
Aromatase [3]
  inhibition at 1 µM: 24.5%
Aromatase [4]
  inhibition at 3 µM: 24.9%

## CC(=O)N1CCN(c2ccc(OC[C@H]3CO[C@](Cn4ccnc4)(c4ccc(Cl)cc4Cl)O3)cc2)CC1 [KETOCONAZOLE]
Aromatase [1]
  inhibition at 0.3 µM: 81.7%
Aromatase [2]
  inhibition at 10 µM: 87.9%
Aromatase [3]
  inhibition at 1 µM: 84.2%
Aromatase [4]
  inhibition at 3 µM: 87.5%

## COc1cc2c(cc1C(C)C)CC[C@H]1C(C)(C)CCC[C@]21C
Aromatase [1]
  inhibition at 0.3 µM: 9%
Aromatase [2]
  inhibition at 10 µM: 4.8%
Aromatase [3]
  inhibition at 1 µM: 2.2%
Aromatase [4]
  inhibition at 3 µM: 4.1%

## COc1cc2c(cc1C(C)C)C(=O)C[C@H]1C(C)(C)CCC[C@]21C
Aromatase [1]
  inhibition at 0.3 µM: < 0%
Aromatase [2]
  inhibition at 10 µM: 19.8%
Aromatase [3]
  inhibition at 1 µM: 18.1%
Aromatase [4]
  inhibition at 3 µM: 6.7%

## COc1cc2c(cc1C(C)C)C(=O)C[C@@H]1C(C)(C)CCC[C@]21C
Aromatase [1]
  inhibition at 0.3 µM: 20.7%
Aromatase [2]
  inhibition at 10 µM: 19.5%
Aromatase [3]
  inhibition at 1 µM: 28.7%
Aromatase [4]
  inhibition at 3 µM: 23.9%

## CC(C)c1cc(C=O)c2c(c1O)[C@H](O)[C@H]1C(C)(C)CCC[C@]21C [STANDISHINAL]
Aromatase [1]
  inhibition at 0.3 µM: 1.1%
Aromatase [2]
  inhibition at 10 µM: 23.7%
Aromatase [3]
  inhibition at 1 µM: 10.3%
Aromatase [4]
  inhibition at 3 µM: 6.7%
